System: HepG2
Assay: Induction of ACC phosphorylation in human HepG2 cells after 2 hrs by Western blot analysis
Format: cell-based
Settings: not given
How it was run: (§1)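 HepG2 in 12-well plates exposed to increasing doses for 2 h. Lysed on ice in RIPA buffer (pH 7.2) with phosphatase and protease inhibitors. Run on 7.5% SDS-PAGE and blotted to PVDF. Blocked 1 h in 5% BSA, primary antibodies overnight at 4 °C, secondary 1 h at room temperature. Chemiluminescent detection. Means ± SE of 3 independent experiments.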

**Q.** For N#Cc1ccc(/C=C/C(=O)COc2c(-c3ccc(O)cc3)oc3cc(O)cc(O)c3c2=O)cc1, which Activity is on record?
**A.** The Activity was “Dose-dependent effect”.

System: HepG2
Assay: Increase in glucose consumption in insulin-resistant human HepG2 cells after 24 hrs
Format: functional, cell-based
Settings: HepG2, 24 h
How it was run: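 HepG2 grown in high-glucose DMEM with 10% FBS, then plated 24 h. Made insulin-resistant with 10^-7 M insulin for 36 h in serum-free, phenol red-free high-glucose DMEM. Washed, then exposed to test agents at several concentrations for 24 h. Medium glucose measured by kit. Consumption gain expressed as % over the insulin-resistant model group. EC50 derived.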

**Q.** With O=C(/C=C/c1ccc(O)c(Cl)c1)COc1c(-c2ccc(O)cc2)oc2cc(O)cc(O)c2c1=O as the compound, how does the EC50 read?
**A.** Its EC50 is 3560 nM.

**Q.** For COc1cc(/C=C/C(=O)COc2c(-c3ccc(O)cc3)oc3cc(O)cc(O)c3c2=O)ccc1OCc1ccccc1, which EC50 is on record?
**A.** Its EC50 is greater than 20000 nM.

**Q.** With CCCCCCCCOc1ccc(/C=C/C(=O)COc2c(-c3ccc(O)cc3)oc3cc(O)cc(O)c3c2=O)cc1 as the compound, how does the EC50 read?
**A.** Its EC50 is greater than 20000 nM.

**Q.** For CC(C)(C)c1ccc(/C=C/C(=O)COc2c(-c3ccc(O)cc3)oc3cc(O)cc(O)c3c2=O)cc1, which EC50 is on record?
**A.** Its EC50 is 13 nM.

**Q.** With O=C(/C=C/c1ccc(O)cc1)OC[C@H]1O[C@@H](Oc2c(-c3ccc(O)cc3)oc3cc(O)cc(O)c3c2=O)[C@H](O)[C@@H](O)[C@@H]1O [TILIROSIDE] as the compound, how does the EC50 read?
**A.** The EC50 was 155 nM.

**Q.** With Cc1ccc(/C=C/C(=O)COc2c(-c3ccc(O)cc3)oc3cc(O)cc(O)c3c2=O)cc1 as the compound, how does the EC50 read?
**A.** Its EC50 is 10 nM.

**Q.** Which EC50 does the source give for CCOc1ccc(/C=C/C(=O)COc2c(-c3ccc(O)cc3)oc3cc(O)cc(O)c3c2=O)cc1 here?
**A.** The EC50 was 42 nM.

**Q.** For CCCCOc1ccc(/C=C/C(=O)COc2c(-c3ccc(O)cc3)oc3cc(O)cc(O)c3c2=O)cc1, which EC50 is on record?
**A.** The EC50 was greater than 20000 nM.

**Q.** With O=C(/C=C/c1ccc(OCc2ccccc2)cc1)COc1c(-c2ccc(O)cc2)oc2cc(O)cc(O)c2c1=O as the compound, how does the EC50 read?
**A.** The EC50 was 658 nM.

**Q.** Which EC50 does the source give for O=C(/C=C/c1ccc(Cl)c(Cl)c1)COc1c(-c2ccc(O)cc2)oc2cc(O)cc(O)c2c1=O here?
**A.** The EC50 was 2590 nM.

**Q.** Which EC50 does the source give for O=C(/C=C/c1ccc(F)cc1)COc1c(-c2ccc(O)cc2)oc2cc(O)cc(O)c2c1=O here?
**A.** The EC50 was 669 nM.

**Q.** For CSc1ccc(/C=C/C(=O)COc2c(-c3ccc(O)cc3)oc3cc(O)cc(O)c3c2=O)cc1, which EC50 is on record?
**A.** Its EC50 is greater than 20000 nM.

**Q.** With O=C(/C=C/c1ccc(Cl)cc1)COc1c(-c2ccc(O)cc2)oc2cc(O)cc(O)c2c1=O as the compound, how does the EC50 read?
**A.** Its EC50 is 1080 nM.

**Q.** Which EC50 does the source give for CCCCCCOc1ccc(/C=C/C(=O)COc2c(-c3ccc(O)cc3)oc3cc(O)cc(O)c3c2=O)cc1 here?
**A.** The EC50 was greater than 20000 nM.

**Q.** With COc1ccc(/C=C/C(=O)COc2c(-c3ccc(O)cc3)oc3cc(O)cc(O)c3c2=O)cc1 as the compound, how does the EC50 read?
**A.** The EC50 was 149 nM.

**Q.** Which EC50 does the source give for O=C(/C=C/c1ccc(C(F)(F)F)cc1)COc1c(-c2ccc(O)cc2)oc2cc(O)cc(O)c2c1=O here?
**A.** The EC50 was greater than 20000 nM.

**Q.** For N#Cc1ccc(/C=C/C(=O)COc2c(-c3ccc(O)cc3)oc3cc(O)cc(O)c3c2=O)cc1, which EC50 is on record?
**A.** The EC50 was 3 nM.

**Q.** Which EC50 does the source give for COc1cc(/C=C/C(=O)COc2c(-c3ccc(O)cc3)oc3cc(O)cc(O)c3c2=O)ccc1O here?
**A.** Its EC50 is 6190 nM.

**Q.** Which EC50 does the source give for O=C(/C=C/c1ccc(Br)cc1)COc1c(-c2ccc(O)cc2)oc2cc(O)cc(O)c2c1=O here?
**A.** The EC50 was 393 nM.

**Q.** With COc1ccc(/C=C/C(=O)COc2c(-c3ccc(O)cc3)oc3cc(O)cc(O)c3c2=O)cc1O as the compound, how does the EC50 read?
**A.** The EC50 was 5070 nM.

**Q.** For CN(C)C(=N)NC(=N)N [METFORMIN], which EC50 is on record?
**A.** The EC50 was 270 nM.

**Q.** Which EC50 does the source give for CC(C)c1ccc(/C=C/C(=O)COc2c(-c3ccc(O)cc3)oc3cc(O)cc(O)c3c2=O)cc1 here?
**A.** The EC50 was 15 nM.

**Q.** For O=C(/C=C/c1ccc(O)cc1)COc1c(-c2ccc(O)cc2)oc2cc(O)cc(O)c2c1=O, which EC50 is on record?
**A.** Its EC50 is 368 nM.

**Q.** For COc1ccc(/C=C/C(=O)COc2c(-c3ccc(O)cc3)oc3cc(O)cc(O)c3c2=O)cc1Br, which EC50 is on record?
**A.** The EC50 was greater than 20000 nM.

**Q.** For O=C(/C=C/c1ccccc1)COc1c(-c2ccc(O)cc2)oc2cc(O)cc(O)c2c1=O, which EC50 is on record?
**A.** Its EC50 is 473 nM.

Target: AMP-activated protein kinase, AMPK (Homo sapiens) (UniProt P54646+O43741+P54619+Q9UGJ0+Q9Y478+Q13131+Q9UGI9)
Assay: Induction of AMPK phosphorylation in human HepG2 cells after 2 hrs by Western blot analysis
Format: cell-based
Settings: not given
How it was run: as §1

**Q.** With N#Cc1ccc(/C=C/C(=O)COc2c(-c3ccc(O)cc3)oc3cc(O)cc(O)c3c2=O)cc1 as the compound, how does the Activity read?
**A.** The Activity was “Dose-dependent effect”.

Target: not listed separately
Assay: Inhibition of dephosphorylated glycogen phosphorylase
Settings: not given

**Q.** For O=c1cc(-c2ccc(O)c(O)c2)oc2cc(O)c(O)c(O)c12 [6-HYDROXYLUTEOLIN], which IC50 is on record?
**A.** The IC50 was 11600 nM.

**Q.** With O=c1c(O)c(-c2ccc(O)c(O)c2)oc2cc(O)c(O)c(O)c12 [QUERCETAGETIN] as the compound, how does the IC50 read?
**A.** The IC50 was 9700 nM.

**Q.** Which IC50 does the source give for O=c1cc(-c2ccc(O)c(O)c2)oc2c(O)c(O)cc(O)c12 [HYPOLAETIN] here?
**A.** The IC50 was 15700 nM.

Reference: ChEMBL document CHEMBL1828618, “Synthesis and biological activity of novel tiliroside derivants” (Eur J Med Chem, 2011)
